Results reported in paper PMC3184254 (Nature Chemical Biology, 2011).
Like-named read-outs stand apart in the source and are kept apart here.

Key:
[1] = molecular target: T1, G9a (Homo sapiens, UniProt Q96KQ7); test: Surface plasmon resonance; assay type: binding; conditions: SPR
T1 sequence (Q96KQ7 1-1210): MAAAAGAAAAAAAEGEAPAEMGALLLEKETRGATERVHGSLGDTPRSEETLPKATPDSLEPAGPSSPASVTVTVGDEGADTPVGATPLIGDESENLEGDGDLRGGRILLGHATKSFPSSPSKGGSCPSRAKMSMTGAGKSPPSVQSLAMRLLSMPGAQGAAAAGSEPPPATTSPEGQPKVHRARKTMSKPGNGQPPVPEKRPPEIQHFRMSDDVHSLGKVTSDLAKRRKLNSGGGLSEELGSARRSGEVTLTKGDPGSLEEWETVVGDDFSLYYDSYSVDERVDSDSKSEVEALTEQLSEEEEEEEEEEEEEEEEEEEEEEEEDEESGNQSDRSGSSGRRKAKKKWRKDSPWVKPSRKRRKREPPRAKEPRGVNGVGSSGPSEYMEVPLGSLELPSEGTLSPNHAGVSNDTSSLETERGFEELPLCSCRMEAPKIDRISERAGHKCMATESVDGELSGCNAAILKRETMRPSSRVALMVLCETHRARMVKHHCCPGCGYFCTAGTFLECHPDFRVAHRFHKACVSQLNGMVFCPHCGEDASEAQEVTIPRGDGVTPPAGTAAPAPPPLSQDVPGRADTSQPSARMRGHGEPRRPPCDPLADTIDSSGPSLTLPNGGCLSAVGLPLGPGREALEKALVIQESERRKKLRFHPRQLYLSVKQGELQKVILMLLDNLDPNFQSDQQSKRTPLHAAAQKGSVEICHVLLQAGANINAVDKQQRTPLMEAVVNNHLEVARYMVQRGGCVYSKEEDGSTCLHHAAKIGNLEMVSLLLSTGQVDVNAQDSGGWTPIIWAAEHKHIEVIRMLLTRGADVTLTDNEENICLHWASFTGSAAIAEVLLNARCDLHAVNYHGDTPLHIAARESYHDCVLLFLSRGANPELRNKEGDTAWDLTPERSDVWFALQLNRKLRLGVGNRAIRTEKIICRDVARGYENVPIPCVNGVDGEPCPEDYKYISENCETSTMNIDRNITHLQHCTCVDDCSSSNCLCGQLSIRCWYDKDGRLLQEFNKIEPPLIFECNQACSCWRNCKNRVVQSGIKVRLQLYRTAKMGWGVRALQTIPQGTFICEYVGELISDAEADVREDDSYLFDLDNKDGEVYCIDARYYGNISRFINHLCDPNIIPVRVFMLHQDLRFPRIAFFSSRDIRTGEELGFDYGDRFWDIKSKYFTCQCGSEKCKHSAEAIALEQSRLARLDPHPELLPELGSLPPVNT

[2] = system: MDA-MB-231 cells; test: MTT assay, MDA-MB-231; assay type: cell-based, human; conditions: Homo sapiens, MDA-MB-231, read-out: EC50 cellular toxicity (MTT)
[3] = system: H3K9me2 levels in J1 mES cells; test: Cellular potency; assay type: cell-based; conditions: Mus musculus, 48 h, read-out: IC50 cellular potency
[4] = system: DNA methylation on chr3 and chrX in MCF7 cells; test: DNA methylation microarray analysis, MCF7; assay type: cell-based, human; conditions: 14 d at 70 or 320 nM
[5] = molecular target: PRMT3 (Homo sapiens, UniProt O60678); test: SAHH-coupled assay, PRMT3; assay type: biochemical
PRMT3, sequence (O60678 whole entry, species assumed): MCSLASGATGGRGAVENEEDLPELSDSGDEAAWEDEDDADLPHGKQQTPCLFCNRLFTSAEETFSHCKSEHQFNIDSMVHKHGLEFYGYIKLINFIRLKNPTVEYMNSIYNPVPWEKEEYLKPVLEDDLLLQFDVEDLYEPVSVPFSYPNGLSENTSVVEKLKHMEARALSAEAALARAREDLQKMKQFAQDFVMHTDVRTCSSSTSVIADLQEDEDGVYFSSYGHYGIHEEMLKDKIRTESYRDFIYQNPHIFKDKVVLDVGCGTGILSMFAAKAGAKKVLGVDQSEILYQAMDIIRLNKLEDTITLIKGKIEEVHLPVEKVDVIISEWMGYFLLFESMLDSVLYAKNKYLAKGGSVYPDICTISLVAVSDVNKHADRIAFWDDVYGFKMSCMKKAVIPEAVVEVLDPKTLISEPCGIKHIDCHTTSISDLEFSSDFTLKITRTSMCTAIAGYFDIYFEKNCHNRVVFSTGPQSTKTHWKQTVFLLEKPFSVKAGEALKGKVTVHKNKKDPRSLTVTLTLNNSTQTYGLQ
Outline: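 A fluorescence-based coupled assay used S-adenosyl-L-homocysteine hydrolase to follow conversion of cofactor SAM to SAH by the methyltransferase. IC50 values are the average of at least two separate experiments.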

[6] = molecular target: muscarinic M2 receptor (Homo sapiens, UniProt P08172); test: Ricerca Selectivity Panel, muscarinic M2; assay type: binding
[7] = molecular target: adrenergic α1A receptor (Rattus norvegicus, UniProt P43140); test: Ricerca Selectivity Panel, adrenergic α1A; assay type: binding
adrenergic α1A receptor, sequence (P43140 whole entry): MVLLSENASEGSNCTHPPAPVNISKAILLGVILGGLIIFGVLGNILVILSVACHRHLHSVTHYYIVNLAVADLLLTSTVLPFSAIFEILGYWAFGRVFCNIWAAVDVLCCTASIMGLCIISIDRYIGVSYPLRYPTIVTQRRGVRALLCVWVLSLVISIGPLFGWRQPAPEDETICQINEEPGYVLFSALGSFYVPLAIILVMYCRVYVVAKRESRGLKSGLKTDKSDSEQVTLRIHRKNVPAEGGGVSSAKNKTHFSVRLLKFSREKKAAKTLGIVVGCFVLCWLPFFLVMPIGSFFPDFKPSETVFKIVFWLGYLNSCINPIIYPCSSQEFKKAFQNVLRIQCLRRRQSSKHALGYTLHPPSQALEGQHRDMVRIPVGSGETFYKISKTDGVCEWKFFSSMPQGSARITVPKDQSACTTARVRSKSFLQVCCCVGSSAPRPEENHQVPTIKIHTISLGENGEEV

[8] = system: M1, M2 and M4; test: M1, M2 and M4 functional assays; assay type: cell-based
[9] = system: retrovirus long terminal repeat and MAGEA2 promoter in mES cells; test: Bisulfite sequencing DNA methylation in mES cells; assay type: cell-based, mouse; conditions: after 10 d of treatment
Outline: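 J1 mouse ES cells were grown on 0.1% gelatin in DMEM with 15% ES-qualified FBS, 4 mM L-glutamine, 0.1 mM nonessential amino acids, 1 mM pyruvate, 0.55 mM 2-mercaptoethanol and LIF. They carried a silenced HSC1 retroviral EGFP-puromycin reporter driven by the EF1a promoter.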

[10] = molecular target: EZH2 (Homo sapiens, UniProt Q15910); test: BPS Bioscience assay, EZH2; assay type: biochemical
EZH2, sequence (Q15910 whole entry, species assumed): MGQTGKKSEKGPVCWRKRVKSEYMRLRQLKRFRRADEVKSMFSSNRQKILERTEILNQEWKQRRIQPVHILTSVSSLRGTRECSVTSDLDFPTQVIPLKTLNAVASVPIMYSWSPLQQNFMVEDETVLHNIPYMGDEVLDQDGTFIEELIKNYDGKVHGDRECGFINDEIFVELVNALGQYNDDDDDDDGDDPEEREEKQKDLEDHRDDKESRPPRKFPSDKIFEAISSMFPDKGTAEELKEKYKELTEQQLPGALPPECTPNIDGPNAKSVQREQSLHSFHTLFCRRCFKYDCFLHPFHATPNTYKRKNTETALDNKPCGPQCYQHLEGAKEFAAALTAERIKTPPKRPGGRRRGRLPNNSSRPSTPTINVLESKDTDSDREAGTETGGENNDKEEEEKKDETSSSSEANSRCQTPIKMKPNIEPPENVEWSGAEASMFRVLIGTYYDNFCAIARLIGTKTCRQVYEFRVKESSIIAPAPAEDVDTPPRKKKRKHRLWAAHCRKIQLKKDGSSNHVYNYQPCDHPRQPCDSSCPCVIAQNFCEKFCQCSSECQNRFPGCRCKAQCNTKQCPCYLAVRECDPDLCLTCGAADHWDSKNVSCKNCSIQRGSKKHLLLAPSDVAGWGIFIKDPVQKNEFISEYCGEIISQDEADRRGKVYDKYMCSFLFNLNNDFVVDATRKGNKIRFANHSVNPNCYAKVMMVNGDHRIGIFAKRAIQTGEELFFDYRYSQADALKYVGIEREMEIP
EZH2, sequence (O75530 whole entry partner, species assumed): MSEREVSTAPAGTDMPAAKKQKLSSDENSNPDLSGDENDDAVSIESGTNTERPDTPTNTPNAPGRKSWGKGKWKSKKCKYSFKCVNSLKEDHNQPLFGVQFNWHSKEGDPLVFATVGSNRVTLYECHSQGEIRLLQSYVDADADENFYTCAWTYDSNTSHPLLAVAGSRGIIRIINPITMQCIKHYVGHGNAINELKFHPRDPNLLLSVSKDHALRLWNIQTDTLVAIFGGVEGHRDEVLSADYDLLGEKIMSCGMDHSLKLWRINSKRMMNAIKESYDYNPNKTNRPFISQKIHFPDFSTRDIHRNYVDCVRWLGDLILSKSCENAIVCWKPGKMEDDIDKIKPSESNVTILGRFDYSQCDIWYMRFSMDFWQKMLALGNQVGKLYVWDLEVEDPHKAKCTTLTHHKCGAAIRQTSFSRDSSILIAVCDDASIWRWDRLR
EZH2, sequence (Q15022 whole entry partner, species assumed): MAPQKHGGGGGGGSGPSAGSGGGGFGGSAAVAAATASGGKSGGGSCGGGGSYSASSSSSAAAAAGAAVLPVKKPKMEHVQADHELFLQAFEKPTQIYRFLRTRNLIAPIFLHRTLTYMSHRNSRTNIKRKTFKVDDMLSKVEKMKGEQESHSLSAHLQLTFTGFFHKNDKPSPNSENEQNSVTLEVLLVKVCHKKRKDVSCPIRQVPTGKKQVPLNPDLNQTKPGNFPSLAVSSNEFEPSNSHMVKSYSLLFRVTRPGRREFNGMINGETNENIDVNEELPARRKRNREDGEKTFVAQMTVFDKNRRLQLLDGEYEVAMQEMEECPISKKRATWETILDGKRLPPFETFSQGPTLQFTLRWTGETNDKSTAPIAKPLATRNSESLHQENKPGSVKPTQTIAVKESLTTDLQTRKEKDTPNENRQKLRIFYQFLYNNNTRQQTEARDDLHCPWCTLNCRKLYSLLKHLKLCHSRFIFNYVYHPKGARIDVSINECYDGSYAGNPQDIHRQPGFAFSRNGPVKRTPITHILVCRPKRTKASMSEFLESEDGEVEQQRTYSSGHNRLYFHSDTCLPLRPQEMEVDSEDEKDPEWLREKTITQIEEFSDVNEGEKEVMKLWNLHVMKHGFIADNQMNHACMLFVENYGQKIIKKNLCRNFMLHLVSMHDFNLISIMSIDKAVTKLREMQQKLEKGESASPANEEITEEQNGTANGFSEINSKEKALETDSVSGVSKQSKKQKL
EZH2, sequence (Q09028 whole entry partner, species assumed): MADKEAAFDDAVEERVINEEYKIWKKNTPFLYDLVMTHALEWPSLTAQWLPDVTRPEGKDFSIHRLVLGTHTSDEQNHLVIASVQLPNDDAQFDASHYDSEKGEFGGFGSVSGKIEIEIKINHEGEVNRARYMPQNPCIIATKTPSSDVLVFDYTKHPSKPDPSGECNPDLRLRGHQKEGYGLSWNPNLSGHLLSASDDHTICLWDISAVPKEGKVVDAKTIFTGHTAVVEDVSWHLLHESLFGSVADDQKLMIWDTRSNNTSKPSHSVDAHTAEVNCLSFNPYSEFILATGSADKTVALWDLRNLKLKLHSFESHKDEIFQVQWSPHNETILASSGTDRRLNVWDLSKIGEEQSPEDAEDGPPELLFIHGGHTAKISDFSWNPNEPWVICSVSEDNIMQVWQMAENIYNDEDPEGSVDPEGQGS
EZH2, sequence (Q6ZN18 whole entry partner, species assumed): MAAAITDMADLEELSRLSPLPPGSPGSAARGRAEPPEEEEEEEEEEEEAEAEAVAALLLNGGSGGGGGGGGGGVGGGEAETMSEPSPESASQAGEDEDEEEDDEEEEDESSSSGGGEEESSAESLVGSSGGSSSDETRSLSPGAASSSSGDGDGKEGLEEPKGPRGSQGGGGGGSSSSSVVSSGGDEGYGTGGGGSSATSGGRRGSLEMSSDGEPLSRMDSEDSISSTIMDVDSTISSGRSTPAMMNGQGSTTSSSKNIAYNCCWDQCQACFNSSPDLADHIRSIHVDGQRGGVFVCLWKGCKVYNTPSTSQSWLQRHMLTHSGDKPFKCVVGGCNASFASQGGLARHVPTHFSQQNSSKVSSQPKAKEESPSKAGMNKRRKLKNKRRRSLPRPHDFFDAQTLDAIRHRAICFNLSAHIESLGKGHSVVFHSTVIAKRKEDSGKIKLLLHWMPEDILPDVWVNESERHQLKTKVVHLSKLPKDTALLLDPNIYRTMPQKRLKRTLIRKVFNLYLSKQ

[11] = system: 26 out of 29 targets in the Ricerca Selectivity Panel; test: Ricerca Selectivity Panel; assay type: binding; conditions: at 1 μM
[12] = molecular target: PRMT1 (Homo sapiens, UniProt Q99873); test: BPS Bioscience assay, PRMT1; assay type: biochemical
PRMT1, sequence (Q99873 whole entry, species assumed): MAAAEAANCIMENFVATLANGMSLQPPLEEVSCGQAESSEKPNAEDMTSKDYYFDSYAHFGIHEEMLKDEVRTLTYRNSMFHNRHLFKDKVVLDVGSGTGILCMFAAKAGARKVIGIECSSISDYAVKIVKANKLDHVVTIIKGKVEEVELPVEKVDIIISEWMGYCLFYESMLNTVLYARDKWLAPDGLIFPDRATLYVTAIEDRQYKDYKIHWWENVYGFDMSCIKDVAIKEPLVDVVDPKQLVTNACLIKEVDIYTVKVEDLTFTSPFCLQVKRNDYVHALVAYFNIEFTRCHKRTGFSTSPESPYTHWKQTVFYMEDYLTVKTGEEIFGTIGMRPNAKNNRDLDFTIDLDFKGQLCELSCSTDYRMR

[13] = Solution stability by 1H NMR and LC-MS; assay type: physicochemical; conditions: 10 mM in deuterated DMSO and deuterated H2O (90:10), room temperature, 4 weeks
[14] = system: H3K9me2 levels in 22RV1 cells; test: H3K9me2 in-cell western, 22RV1; assay type: cell-based; conditions: Homo sapiens, 22Rv1, read-out: IC50 for reduction of H3K9me2 levels
[15] = molecular target: M1 (Homo sapiens, UniProt P11229); test: M1 functional assay; assay type: cell-based
M1, sequence (P11229 whole entry): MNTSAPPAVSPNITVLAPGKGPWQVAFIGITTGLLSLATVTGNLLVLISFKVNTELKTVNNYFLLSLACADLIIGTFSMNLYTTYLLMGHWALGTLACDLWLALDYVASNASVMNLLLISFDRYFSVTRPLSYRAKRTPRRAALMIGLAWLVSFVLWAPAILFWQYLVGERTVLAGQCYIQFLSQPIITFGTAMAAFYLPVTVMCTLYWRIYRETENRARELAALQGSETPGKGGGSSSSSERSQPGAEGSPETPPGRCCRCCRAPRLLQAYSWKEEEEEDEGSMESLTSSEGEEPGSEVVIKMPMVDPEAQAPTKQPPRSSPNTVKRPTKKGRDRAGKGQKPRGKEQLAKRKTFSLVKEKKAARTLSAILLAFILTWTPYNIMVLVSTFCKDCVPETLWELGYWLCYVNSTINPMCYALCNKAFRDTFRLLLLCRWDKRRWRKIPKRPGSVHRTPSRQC

[16] = molecular target: T1, G9a; test: Endoproteinase-coupled microfluidic capillary electrophoresis; assay type: biochemical
[17] = system: histone marks in MDA-MB-231 cells; test: Quantitative MS analysis of histone modifications; assay type: cell-based, human; conditions: 1 μM for 48 h
Outline: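 MDA-MB-231 cells were treated at 1 µM for 48 h. Histones were acid-extracted, derivatized with propionic anhydride and digested with trypsin. Mock and treated samples carried D0 or D5 propionyl labels. Peptides were analysed by LC-MS/MS on an Orbitrap, with all data manually verified.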

[18] = molecular target: T1, G9a; test: G9a fluorescence-polarization peptide displacement assay; assay type: binding
[19] = assay results from BPS Bioscience

For `COc1cc2c(NC3CCN(C(C)C)CC3)nc(C3CCCCC3)nc2cc1OCCCN1CCCC1` [UNC0638], the “disassociation rate (kd)” value [1] was 0.057 s⁻¹, the EC50 [2] was 11 µM and the IC50 [3] was 0.138 µM. For the same compound, the “total levels of DNA methylation on chr3 and chrX” value [4] was “not altered”, the IC50 [5] was over 10 µM and the IC50 ([5]; SAHH-coupled assay) was “inactive”. For the same compound, the inhibition at 1 µM [6] was 64%, the inhibition at 1 µM [7] was 90% and the agonist activity [8] was “no agonist activity”. For the same compound, the “DNA methylation of retrovirus LTR and MAGEA2 promoter” value [9] was “induced DNA hypomethylation in a concentration-dependent manner”, the IC50 [10] was over 10 µM and the IC50 [10, 19] was “inactive”. The inhibition [11] was under 30%, the IC50 [12] was over 10 µM and the IC50 [12, 19] was “inactive”. For the same compound, the stability in solution [13] was “stable”, the IC50 [14] was 0.048 µM and the IC50 [15] was over 10 µM. For the same compound, the “mechanism of action versus peptide substrate” value ([16]; Km of the peptide increased linearly with UNC0638 concentration) was “competitive with the peptide substrate”, the “mechanism of action versus cofactor SAM” value ([16]; apparent Km of SAM remained constant) was “noncompetitive with cofactor SAM” and the “levels of H3K9me2 by quantitative MS” value [17] was “considerably lower”. The “levels of H3K9me3 by quantitative MS” value [17] was “remained constant”, the “levels of H3K14ac by quantitative MS” value [17] was “doubled” and the “displacement of fluorescein-labeled 15-mer H3 peptide (residues 1–15)” value [18] was “high efficiency”.
